Source: PubChem (The Scripps Research Institute Molecular Screening Center)
CHRM5 antagonist: antagonists of human muscarinic M5 receptor (CHRM5) | inhibition, % at 3 µM | AID 624040 | P08912 | CHO-hM5 cells, Fluo-8 calcium fluorescence, ACh EC80 | 0.59% of 360,000 active;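 active means inhibition above a per-plate cutoff, the mean of that plate's test compounds plus 3 SD, cut at about 27% in these data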
Target sequence (P08912 whole entry, looked up): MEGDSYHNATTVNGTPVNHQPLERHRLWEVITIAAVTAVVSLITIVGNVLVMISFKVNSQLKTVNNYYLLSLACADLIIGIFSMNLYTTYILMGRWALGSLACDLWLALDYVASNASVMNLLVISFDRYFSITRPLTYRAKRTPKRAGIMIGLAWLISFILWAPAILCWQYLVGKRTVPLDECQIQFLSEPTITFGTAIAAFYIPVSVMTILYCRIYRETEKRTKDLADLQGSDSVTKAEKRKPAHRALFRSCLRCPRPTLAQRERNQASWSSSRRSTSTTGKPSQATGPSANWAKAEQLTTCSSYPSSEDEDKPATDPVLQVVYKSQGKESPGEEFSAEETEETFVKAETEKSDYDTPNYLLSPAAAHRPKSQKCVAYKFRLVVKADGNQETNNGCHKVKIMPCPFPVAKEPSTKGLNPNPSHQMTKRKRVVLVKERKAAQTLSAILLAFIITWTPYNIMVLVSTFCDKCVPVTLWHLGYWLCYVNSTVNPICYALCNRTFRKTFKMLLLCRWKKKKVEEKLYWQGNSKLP
M4 antag: antagonists of human muscarinic M4 receptor (CHRM4). P08173. CHO-hM4 cells, ACh EC80, Fluo-8 calcium fluorescence. inhibition, % at 3 µM. 0.73% of 360,000 active;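 active means inhibition above its plate's cutoff, the mean inhibition of sample wells plus 3 SD, cut at about 27% in these data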
M5 ag: agonists of human muscarinic M5 receptor (CHRM5). P08912. CHO-K1 hM5 cells, Fluo-8 calcium fluorescence; 0% DMSO wells, 100% maximal acetylcholine response. activation, % at 3 µM. 0.19% of 360,000 active;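 active means activation above the run's mean over test compounds plus 3 SD, cut at about 23% in these data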;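 further: signal is peak over basal fluorescence ratio across the kinetic read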
CHRM4 agonist: CHRM4 agonism in calcium assay; activation, % at 3 µM; 0.14% of 360,000 active; P08173; CHO-K1 hM4/Gqi5, Fluo-8 calcium fluorescence; vehicle 0%, full acetylcholine response 100%;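 active means activation above the run mean over all test wells plus 3 SD, cut at about 32% in these data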;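 further: peak over basal fluorescence ratio per well then scaled between controls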
CHRM5 PAM: positive allosteric modulators of human muscarinic M5 receptor; P08912; 0.3% of 360,000 active; AID 624038; activation, % at 3 µM; CHO-K1 hM5, Fluo-8 calcium, ACh EC20 PAM; 0% = ACh EC20, 100% = ACh EC100;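 active means activation above the run cutoff, the mean activation of all test compounds plus 3 SD, cut at about 18% in these data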
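system = human M5 receptor in CHO-K1 cells | reagent = EC20 acetylcholine as agonist stimulus | compound dosing = single-point, 3 µM nominal | incubation = Fluo-8 loading 80 min at 37 °C plus 30 min room temperature | detection = Fluo-8 calcium dye fluorescence, kinetic read | benchmarks = low control EC20 acetylcholine (0%), high control EC100 acetylcholine (100%)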
CHRM4 PAM: potentiates acetylcholine response at human M4 receptor | CHO-K1 hM4/Gqi5, Fluo-8 calcium fluorescence, ACh EC20; 0% = ACh EC20, 100% = maximal ACh | activation, % at 3 µM | 0.4% of 360,000 active;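 active means activation above its plate's cutoff, the mean activation of sample wells plus 3 SD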
Each line names hits and unclear results; the compound was inactive in the other large screens; ! = a repeat was not active. This is a sample that favours compounds with a hit; in the whole collection about 1.8% have one here.

O=c1[nH]c(CN2CC=C(c3ccccc3)CC2)nc2scc(-c3ccccc3)c12	none
CC(Cc1ccccc1Sc1ccccc1O)N(C)C (stereo unspecified)	CHRM5 antagonist 99, M4 antag 82
C/C(Cl)=C/CC1(CN2CCCC2=O)C(=O)NC(=O)NC1=O	none
CC(C)(C)C(=O)OC[N+](C)(C)CCOC(=O)C(O)(c1ccccc1)C1CCCC1 (stereo unspecified)	CHRM5 antagonist 98.7, M4 antag 98.8
NCCc1ccc(OCc2ccccc2)c(OCc2ccccc2)c1	CHRM4 agonist 33.7
C#CCN1CCN(c2ccc(F)cc2)CC1	none
CN1C2CCC1CC(OC(=O)c1ccc(Cl)cc1)C2 (stereo unspecified)	CHRM5 antagonist 32
CCN(CC)C(=O)c1ccc(NC(=O)CNC(C)c2cccc3ccccc23)cc1 (stereo unspecified)	none
C#CCN(C)[C@H](C)Cc1ccccc1	none
Cc1nc2ccc(Br)cc2c(=O)n1-c1ccc([N+](=O)[O-])c(C(F)(F)F)c1	CHRM5 antagonist 32
COC(=O)C1=C(c2cc3ccccc3o2)C[C@@H]2CC[C@H]1N2C(=O)N1CCC(O)CC1	none
O=c1[nH]c2ccccc2n1C1CCN(Cc2ccc(-c3[nH]c4cc5ncnc5cc4nc3-c3ccccc3)cc2)CC1	M5 ag 67
Fc1ccc(C(OCCN2CCCC2)c2ccc(Br)cc2)cc1 (stereo unspecified)	CHRM5 antagonist 37.7
COc1ccc(CCN)cc1OC	none
CC1C(=O)CC2(C(C)C)CC12 (stereo unspecified)	none
C[N+]1(C)[C@@H]2CC[C@H]1CC(OC(=O)C(CO)c1ccccc1)C2 (stereo partly specified)	CHRM5 antagonist 98.8, M4 antag 99.2
CC(=O)Nc1cc([As](=O)(O)O)ccc1O	M5 ag 27
CC(=O)c1ccc(NC2=NCCCS2)cc1	CHRM5 antagonist 31
CN1CN(c2ccccc2)C2(CCN(CCCSc3ccccc3NC(=O)/C=C/c3ccccc3)CC2)C1=O	CHRM5 antagonist 37, M4 antag 59, M5 ag 68, CHRM4 agonist 110
COc1ccccc1C(=O)Nc1ccc2c(c1)CC1(C(=O)N(C)C(=O)N(C)C1=O)C1CCCN21 (stereo unspecified)	none
CCOC(=O)c1ccccc1C(=O)OCC	none
O=C(CCC(=O)N1C[C@H]2C[C@@H](C1)c1cccc(=O)n1C2)NCc1cccc(C(F)(F)F)c1	M4 antag 99
COC(=O)C1=C(c2ccc(C(C)=O)cc2)C[C@@H]2CC[C@H]1N2C(=O)NC(C)C	none
C=C1C(=O)OC2CC3(C)OC3C3OC3C3=CC(OC3=O)C12 (stereo unspecified)	none
Cc1ccc(-c2cc(-c3ccc(C)cc3)[n+](-c3ccc(C(=O)[O-])cc3)c(-c3ccc(C)cc3)c2)cc1	none
CN(C)[C@@H]1C(=O)C(C(N)=O)=C(O)[C@@]2(O)C(=O)C3=C(O)c4c(O)cccc4[C@@](C)(O)C3[C@H](O)C12 (stereo partly specified)	M4 antag 48.7!
COC(=O)C1=C(c2ccc(F)cc2OCc2ccccc2)C[C@@H]2CC[C@H]1N2C(=O)NCC1CC1	none
NC(Cc1ccccc1)c1nn[nH]n1 (stereo unspecified)	CHRM5 antagonist 30
COC(=O)C1=C(C(=O)OC)C2OC1c1cc3ccccc3cc12	M4 antag 96
COC(=O)C1=C(c2cccc(OCc3ccccc3)c2)C[C@@H]2CC[C@H]1N2C(=O)NCc1ccc(F)cc1	CHRM5 antagonist 27.2
COc1c(/C=C2/C(=O)NC(=O)N(C)C2=O)c(CCN(C)C(=O)c2ccccc2)cc2c1OCO2	none
COc1ccc(CNCCc2c(C)[nH]c3ccc(OC(F)(F)F)cc23)c(OC)c1	CHRM5 antagonist 32, M4 antag 29, CHRM4 agonist 40
O=C(c1ccc(C(F)(F)F)cc1)C1CCCN(C2CCSCC2)C1 (stereo unspecified)	none
COP(=O)(OC)C1(O)C(=O)Nc2ccc(Br)cc21 (stereo unspecified)	CHRM4 PAM 23.5
Cc1cc(N(CCCl)CCCl)ccc1/C=N/N=C(\N)c1cnccn1	none
C[N+](C)(C)Cc1ccccc1	CHRM5 antagonist 64.5, M5 ag 89.4
CCOC(=O)[C@]12Cc3c(cc(OC)c(OC)c3OC)[C@H]1N(C(C)C)C(=O)c1cc(OC)ccc12	none
CC(C)C(=O)c1cn(Cc2ccc(C#N)cc2)c2ccccc12	none
COC(=O)C1=C(c2ccc(OCc3ccccc3)cc2)C[C@@H]2CC[C@H]1N2C(=O)NCc1cccc(C(F)(F)F)c1	none
O=C1CC(N2CCC(n3c(=O)[nH]c4ccccc43)CC2)C(=O)N1Cc1ccccc1 (stereo unspecified)	none
O=C1CN=C(c2ccccc2)c2cc([N+](=O)[O-])ccc2N1	none
CN1CN=C(N[N+](=O)[O-])N(Cc2ccco2)C1	none
C[n+]1c(-c2ccccc2)cc(-c2ccc(Cl)cc2)cc1-c1ccccc1	none
O=C1C2CCN(CC2)[C@@H]1Cc1ccc2ccccc2c1O	CHRM5 antagonist 30.1, M4 antag 47.4
c1ccc(-c2cc(-c3ccccc3)[n+](-c3ccccc3)c(-c3ccccc3)c2)cc1	CHRM5 antagonist 48, M4 antag 73
Cc1cc(N(CCCl)CCCl)ccc1C=Cc1ccncn1	CHRM4 agonist 35.5
CCOC(=O)[C@]12Cc3cc(OC)ccc3[C@H]1N(C1CCCCC1)C(=O)c1ccccc12	none
CCNc1nc(NC(C)(C)C)nc(SC)n1	none
CC1(C)C(=O)CCC2C1=CCC1C2CCC2(C)C(O)CCC12 (stereo unspecified)	none
CNC(=O)C[C@H]1CC[C@@H]2NC[C@H](O)COC[C@H]2O1	none
CCOC(=O)CNC(=O)CSP(=S)(OCC)OCC	CHRM4 PAM 33
O=C(Nc1cccc(Cl)c1)OC1CN2CCC1CC2 (stereo unspecified)	CHRM5 antagonist 29.1
Fc1ccc(C(OCCN2CCCC2)c2ccc(F)cc2)cc1	CHRM5 antagonist 53.7, M4 antag 30.1
C[N+]1(C)C2CCC1CC(OC(=O)c1ccccc1)C2 (stereo unspecified)	none
Cc1ccccc1C(O)(Cc1ccccc1)C1CN2CCC1CC2 (stereo unspecified)	CHRM5 antagonist 92, M4 antag 76
Cc1ccc(-c2cc(-c3ccccc3)cc(-c3ccccc3)[n+]2-c2ccccc2)cc1	CHRM5 antagonist 49, M4 antag 79
O=C(O)C(O)(c1ccccc1)C1CCCC1 (stereo unspecified)	none
CC(=O)c1cn(Cc2ccc(C#N)cc2)c2ccccc12	CHRM5 antagonist 42
Cc1ccc(-n2c(O)c(C=Nc3ccc(S(=O)(=O)N(C)C)cc3)c(=O)[nH]c2=O)cc1	none
C[N+]1([O-])[C@@H]2CC(OC(=O)[C@H](CO)c3ccccc3)C[C@H]1[C@@H]1O[C@@H]12 (stereo partly specified)	CHRM5 antagonist 98.0, M4 antag 99.2
c1ccc(CCCN2CCN(CCOC(c3ccccc3)c3ccccc3)CC2)cc1	M4 antag 47.4
COC(=O)C1=C(c2ccc3ccccc3c2)C[C@@H]2CC[C@H]1N2C	none
